Results from different studies.
Lines come from different studies, so protocols differ.
FLT3 D835Y: Receptor-type tyrosine-protein kinase FLT3 (FLT3, Homo sapiens, UniProt P36888, D835Y)
FLT3: Receptor-type tyrosine-protein kinase FLT3 (FLT3, Homo sapiens, UniProt P36888)
FLT3 N841I: Receptor-type tyrosine-protein kinase FLT3 (FLT3, Homo sapiens, UniProt P36888, N841I)
FLT3 D835V/ITD: Receptor-type tyrosine-protein kinase FLT3 (FLT3, Homo sapiens, UniProt P36888, D835V/ITD)
FLT3 K663Q: Receptor-type tyrosine-protein kinase FLT3 (FLT3, Homo sapiens, UniProt P36888, K663Q)
FLT3 autoinhibited: Receptor-type tyrosine-protein kinase FLT3, autoinhibited (FLT3, Homo sapiens, UniProt P36888)
FLT3 D835V: Receptor-type tyrosine-protein kinase FLT3 (FLT3, Homo sapiens, UniProt P36888, D835V)
FLT3 R834Q: Receptor-type tyrosine-protein kinase FLT3 (FLT3, Homo sapiens, UniProt P36888, R834Q)

Structure (SMILES) | target | read-out | method | tested at | remaining binding
CN(CCCC(F)(F)F)c1nccc(-c2cnn3ncccc23)n1 | FLT3 D835Y | binding | – | 1 µM | 76%
c1cncc(-c2cccc(Nc3nccc(NC4CCCCC4)n3)c2)c1 | FLT3 D835Y | binding | competition with immobilised ligand | 10 µM | 1.4%
C[C@@H](c1ccc(-n2cnc3c(N)ncnc32)cc1)N1CCc2nn(C)c(Cc3ccccc3)c2C1=O | FLT3 | binding | competition with immobilised ligand | 0.1 µM | 100%
CN(C)c1ncc(F)c(-c2cnn3ncccc23)n1 | FLT3 N841I | binding | – | 1 µM | 75%
O=C1CCc2cc(Nc3cc(OC4CCOCC4)c([N+](=O)[O-])cc3Cl)ccc2N1 | FLT3 D835V/ITD | cell-free assay | competition with immobilised ligand | 1 µM | 78%
COc1ccnn2ncc(-c3ccnc(N(C)C)n3)c12 | FLT3 K663Q | binding | – | 1 µM | 100%
CN1CCN(c2ccc(Nc3nccc(-c4cccc([N+](=O)[O-])c4)n3)cc2C(F)(F)F)CC1 | FLT3 D835Y | binding | – | 10 µM | 0%
O=C(NCC1CCOCC1)c1n[nH]cc1NC(=O)c1c(F)cccc1F | FLT3 N841I | binding | competition with immobilised ligand | 1 µM | 100%
CCN1CCN(Cc2ccc(C(=O)Nc3ccc(C)c(Oc4ccc5c(c4)CC(=O)N5)c3)cc2C(F)(F)F)CC1 | FLT3 autoinhibited | binding | competition with immobilised ligand | 1 µM | 100%
Nc1ncc2c(n1)-c1c([nH]c3ccc(C#CC4CC4)cc13)CCCC2 | FLT3 | binding | competition with immobilised ligand | 1 µM | 96%
CC(C)CC(=O)N1CCc2nc(-c3ccc(Br)cc3)nc(N(C)Cc3ccccc3)c2C1 | FLT3 K663Q | cell-free assay | competition with immobilised ligand | 0.1 µM | 100%
CNC(=O)[C@@H]1CC[C@@H](n2c(-c3ccc4cnccc4c3)nc3ccc(C(=O)NCc4cccc(C(N)=O)c4)cc32)C1 | FLT3 K663Q | binding | competition with immobilised ligand | 1 µM | 99%
CO[C@@H](C)c1c(Nc2ccc([C@H](N(C)C(=O)C3CCS(=O)(=O)CC3)C(F)(F)F)cc2)cnc2cc(Cl)nn12 | FLT3 D835Y | cell-free assay | competition with immobilised ligand | 1 µM | 59%
Cc1cnc(Nc2ccc(C(=O)N3CCC(N4CCCC4)CC3)cc2)nc1-c1cc2ccccc2s1 | FLT3 D835Y | binding | competition with immobilised ligand | 1 µM | 3.6%
CNC(=O)Nc1ccc2c(c1)[C@@]1(CC2)OC(=O)N(CC(=O)N(Cc2ccc(F)cc2)[C@@H](C)C(F)(F)F)C1=O | FLT3 D835V | cell-free assay | competition with immobilised ligand | 1 µM | 81%
O=C(c1ccc(Nc2ncc(Cl)c(-c3ccc(Cl)s3)n2)cc1)N1CCC(N2CCCC2)CC1 | FLT3 D835V/ITD | binding | competition with immobilised ligand | 1 µM | 1.1%
CN(c1nccc(-c2cnn3ncccc23)n1)C1CC1 | FLT3 K663Q | binding | – | 1 µM | 83%
O=C(c1ccc(Nc2ncc(Cl)c(-c3cc4ccccc4s3)n2)cc1)N1CCC(N2CCCC2)CC1 | FLT3 D835V | binding | competition with immobilised ligand | 1 µM | 1.3%
CN1CCN(c2ccc(Nc3nccc(-c4ccccc4)n3)cc2C(F)(F)F)CC1 | Receptor-type tyrosine-protein kinase FLT3 (FLT3, Homo sapiens, UniProt P36888, D835H) | binding | – | 10 µM | 0.2%

Structure (SMILES) | target | read-out | method | tested at | remaining binding
NS(=O)(=O)c1cc(NC(=O)Cc2ccccc2)ccc1Oc1cccc(Cl)c1 | FLT3 K663Q | cell-free assay | competition with immobilised ligand | 1 µM | 99%
C[C@H]1CCN(c2nccc(-c3cnn4ncccc34)n2)C1 | FLT3 R834Q | binding | – | 1 µM | 71%
O=C(NCc1ncc(C(F)(F)F)cc1Cl)c1ccc2c(c1)C1(CCS(=O)(=O)CC1)[C@H](C1CC1)N2S(=O)(=O)c1ccc(F)cc1 | FLT3 R834Q | cell-free assay | competition with immobilised ligand | 1 µM | 90%
N[C@@H]1CCN(c2nccc(-c3cnn4ncccc34)n2)C1 | FLT3 R834Q | binding | – | 1 µM | 100%
COc1cnc(Nc2cccc(S(N)(=O)=O)c2)nc1N1CCN(c2ccccc2)C(=O)C1 | FLT3 autoinhibited | binding | competition with immobilised ligand | 1 µM | 100%
O=C(NCCCN1CCOCC1)c1ccc(Nc2nccc(-c3cc4ccccc4s3)n2)cc1 | FLT3 D835V | binding | competition with immobilised ligand | 1 µM | 3.4%
COc1cnc(Nc2cccc(S(N)(=O)=O)c2)nc1N1CCN(c2ccccc2)CC1 | FLT3 N841I | binding | competition with immobilised ligand | 1 µM | 21%
O=C(Nc1c[nH]nc1C(=O)NC1CCNCC1)c1cc(F)cc(F)c1 | FLT3 | binding | competition with immobilised ligand | 1 µM | 100%
C=CC(=O)N1CCC(C(=O)NCC(=O)N2CCN(c3nc(-c4cnc(N)nc4C(F)F)nc(N4CCOCC4)n3)CC2)CC1 | FLT3 | binding | competition with immobilised ligand | 1 µM | 91%
Cc1noc([C@H]2C[C@@H](c3ccc(C(F)(F)F)cc3)CN(C(=O)N3CCS(=O)(=O)C3)C2)n1 | FLT3 R834Q | cell-free assay | competition with immobilised ligand | 1 µM | 91%
COc1ncc2cc3ccccc3nc2c1C#N | FLT3 D835V | cell-free assay | competition with immobilised ligand | 5 µM | 100%
O=C(c1ccc(Nc2nccc(-c3cc4ccccc4s3)n2)cc1)N1CCC(N2CCCC2)CC1 | Receptor-type tyrosine-protein kinase FLT3 (FLT3, Homo sapiens, UniProt P36888, ITD) | binding | competition with immobilised ligand | 1 µM | 46%
O=C(NCCCC1CCCCC1)c1ccc(CNC(=O)c2cnn(-c3ccccc3)c2C(F)(F)F)cc1 | FLT3 D835V/ITD | cell-free assay | competition with immobilised ligand | 0.1 µM | 100%
CN(C)c1nccc(-c2cnc3ncccn23)n1 | FLT3 autoinhibited | binding | – | 1 µM | 72%
CC(C)(C)c1ccc(-c2nc(CBr)nn2-c2cccc(O)c2)cc1 | FLT3 | cell-free assay | competition with immobilised ligand | 10 µM | 82%
CC1CCCN1c1nccc(-c2cnn3ncccc23)n1 (stereo not shown) | FLT3 K663Q | binding | – | 1 µM | 100%
O=C(NCCCN1CCOCC1)c1ccc(Nc2ncc(Cl)c(-c3ccc(Cl)s3)n2)cc1 | FLT3 D835Y | binding | competition with immobilised ligand | 1 µM | 1.8%
FC(F)(F)Oc1cccc(-c2cnc3ccc(-c4ccncc4)nn23)c1 | FLT3 | cell-free assay | competition with immobilised ligand | 5 µM | 3.6%
